Reference: PubChem BioAssay AID743061 (The Scripps Research Institute Molecular Screening Center, 2013)

Target: Methionine--tRNA ligase, mitochondrial (Homo sapiens) (UniProt Q96GW9)
Test: inhibitors of human mitochondrial MetRS, late-stage follow-up, selectivity assay for T. brucei MetRS inhibitor project, biochemical, radioactivity, round 1 (AID 743061);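 note: 0% = DMSO with full reaction and 100% = DMSO wells lacking tRNA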
Conditions: recombinant human mtMetRS, [3H]Met tRNA charging, at 1 µM, stronger effect = higher value
Summary of the method: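 System: human mitochondrial MetRS enzyme / Buffer or medium: pH 8.0 reaction buffer containing 2.5 mM ATP / Probe or stimulus: 240 nM [3H]methionine with bulk E. coli tRNA acceptor / Doses: 10 and 1 µM / Times: 15 min compound–enzyme preincubation, then 1 h reaction at room temperature / Detection: scintillation counts of TCA-precipitated charged tRNA on filters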

Row | Structure (SMILES) | inhibition [%]
1 | CC(C)OCCCN1CC(=O)N2C(c3cccc([N+](=O)[O-])c3)c3[nH]c4ccccc4c3C[C@H]2C1=O (stereo partly specified) | -24.2
2 | O=C(N/C(=C\c1cccnc1)c1nc2ccccc2[nH]1)c1cccc(Br)c1 | -19.7
3 | COc1ccc(NC(=O)C2CC(=O)n3c(nc4ccccc43)N2)cc1 (stereo unspecified) | -2.67
4 | O=C(NCCc1nc2ccccc2[nH]1)c1ccc(Cl)cc1Cl | 16.4
5 | O=C(NCCc1nc2ccccc2[nH]1)c1ccc(Cl)c(Cl)c1 | 2.38
6 | CCO[C@@H]1OC(C(=O)NCc2nc3ccccc3[nH]2)=C[C@H](c2ccc(Br)cc2)[C@H]1CCCO | -4.89
7 | CCN(CC)C(=O)C(=O)c1cn(CC(=O)Nc2cccc(OC)c2)c2ccccc12 | 10.6
8 | CCOC(=O)N1CCC(Nc2c(Nc3ccc(F)cc3)c(=O)c2=O)CC1 | -8.53
9 | Oc1c(Cl)cc(Cl)cc1CNc1nc2ccccc2[nH]1 | -0.2
10 | CCN(CC)C(=O)C(=O)c1cn(CC(=O)N(CC)c2ccccc2)c2ccccc12 | 2.19
11 | CC(CC(=O)Nc1cccc(Br)c1)=NNC(=O)c1ccc(O)cc1O | -24.6
12 | O=C(CSc1nnc2c(n1)[nH]c1ccc(Br)cc12)NCc1ccccc1 | -0.52
13 | CNC(=S)N(CCc1ccccc1)C1CC(=O)N(c2ccc(Br)cc2)C1=O (stereo unspecified) | 39
14 | O=C(NNC(=O)c1ccc(-n2cncn2)c([N+](=O)[O-])c1)c1ccc(Cl)cc1 | -30.3
15 | CCC(=O)c1cn(CC(=O)Nc2cccc(C(F)(F)F)c2)c2ccccc12 | -18.3
16 | O=C(NCc1nc2ccccc2[nH]1)C1=C[C@H](c2ccc3c(c2)OCO3)C[C@H](OCCCCO)O1 | -10.7
